In paper PMC7760462 (ACS Central Science, 2020):
Values after ≈ are worked out from the molar mass of the structure shown.

Legend:
VRE (ATCC51858) = assay: Antimicrobial activity against extracellular bacteria; type: cell-based, vancomycin-resistant enterococci; conditions: Enterococcus, 18 h, read-out: extracellular MIC, VRE
S. aureus (ATCC12608) = assay: Characterization of cell wall inhibition by SEM; type: cell-based, Staphylococcus aureus; conditions: S. aureus treated 12 h at drug/bacteria ratio equivalent to MIC determination
Method in brief: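 S. aureus ATCC12608 was treated with the test compound, with PBS, free vancomycin and the unconjugated polypeptide as comparators. Cell wall morphology was then examined by scanning electron microscopy.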

[1] = system: kidney of MRSA-infected mice; assay: Kidney histology analysis; type: in vivo, mice (CD1-IGS); conditions: 72 h after infection (Figure 5e)
Method in brief: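 Mice were infected with MRSA USA100 (2 × 10^7 CFU) by tail-vein injection at 0 h. They received intraperitoneal PBS, vancomycin (100 mg/kg), test compound (72 mg/kg) or unconjugated polypeptide (50 mg/kg, molar equivalent) at 24 and 36 h. Mice were sacrificed at 72 h, and kidneys were H&E-stained for granulomatous foci, immune-cell infiltration and tubular necrosis.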

[2] = system: bacteria exposed to subinhibitory concentrations; assay: Resistance test by serial passage; type: cell-based
MRSA (USA100) = assay: Antimicrobial activity against extracellular bacteria; type: cell-based, methicillin-resistant Staphylococcus aureus; conditions: Staphylococcus aureus, MRSA|USA100, 18 h, read-out: extracellular MIC, MRSA
[3] = by previous studies; cited from earlier work
RAW 264.7 macrophages = assay: MTT cell viability assay; type: cell-based; conditions: Mus musculus, RAW264.7, 24 h, read-out: IC50, RAW

Question: For `CN[C@H](CC(C)C)C(=O)N[C@H]1C(=O)N[C@@H](CC(N)=O)C(=O)N[C@H]2C(=O)N[C@H]3C(=O)N[C@H](C(=O)N[C@H](C(=O)O)c4cc(O)cc(O)c4-c4cc3ccc4O)[C@H](O)c3ccc(c(Cl)c3)Oc3cc2cc(c3O[C@@H]2O[C@H](CO)[C@@H](O)[C@H](O)[C@H]2O[C@H]2C[C@](C)(N)[C@H](O)[C@H](C)O2)Oc2ccc(cc2Cl)[C@H]1O` [Van, vancomycin], which MIC (VRE (ATCC51858)) is on record?
Answer: The MIC was 176 µM (≈ 255 µg/mL).

Question: And the “cell wall appearance by SEM” value (S. aureus (ATCC12608))?
Answer: Its value is “damaged bacterial cell wall”.

Question: What about the “granulomatous foci in kidney (H&E)” value [1] of the same compound?
Answer: Its value is “almost no granulomatous foci”.

Question: What about the “resistance induction, change in MIC” value ([2]; over/after 20 passages at subinhibitory concentration) of the same compound?
Answer: The value was “tripling”.

Question: And the “resistance induction, change in MIC” value ([2]; within 5 passages at subinhibitory concentration)?
Answer: The value was “MIC doubling”.

Question: And the MIC (MRSA (USA100))?
Answer: Its MIC is 0.69 µM (≈ 1 µg/mL).

Question: And the “serum Cmax” value [3]?
Answer: Its value is roughly 50 µg/mL.

Question: What about the IC50 (RAW 264.7 macrophages) of the same compound?
Answer: The IC50 was greater than 706 µM.
